test system: HepG2; assay: Induction of fatty acid oxidation in human HepG2 cells after 48 hrs; assay type: functional, cell-based; details: not given
Summary of the method: (§1)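 HepG2 cells. Fatty acid synthesis read as decreased [¹⁴C] acetate incorporation into cellular lipids, reported as IC₅₀. Fatty acid oxidation read as T₂O generated in the culture medium, reported as EC₅₀.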

SMILES | Activity [%]
CC(=O)N1CCC(C(=O)N2CCC(N3CCN(C(=O)c4cc(-c5ccc(CO)cc5)nc(-c5ccc(CO)cc5)c4)CC3)CC2)CC1 | 120
CC(=O)N1CCC(C(=O)N2CCC(N3CCN(C(=O)c4cc(-c5ccc(O)cc5)nc(-c5ccc(O)cc5)c4)CC3)CC2)CC1 | 123
COc1ccc(-c2cc(C(=O)N3CCN(C4CCN(C(=O)C5CCN(C(C)=O)CC5)CC4)CC3)cc(-c3ccc(OC)cc3)n2)cc1 | 167
CC(=O)N1CCC(C(=O)N2CCC(N3CCN(C(=O)c4cc(-c5cccc(C(N)=O)c5)nc(-c5cccc(C(N)=O)c5)c4)CC3)CC2)CC1 | 94
CC(=O)N1CCC(C(=O)N2CCC(N3CCN(C(=O)c4cc(-c5ccc(C)cc5)nc(-c5ccc(C)cc5)c4)CC3)CC2)CC1 | 176
CC(=O)N1CCC(C(=O)N2CCC(N3CCN(C(=O)c4cc(-c5ccccc5)nc(-c5ccccc5)c4)CC3)CC2)CC1 | 148
CC(=O)N1CCC(C(=O)N2CCC(N3CCN(C(=O)c4cc(-c5ccc(C(N)=O)cc5)nc(-c5ccc(C(N)=O)cc5)c4)CC3)CC2)CC1 | 135

same assay, conditions: Homo sapiens, HepG2, 48 h

EC50 [nM] | SMILES
580 | CC(=O)N1CCC(C(=O)N2CCC(N3CCN(C(=O)c4cc(-c5ccc(C)cc5)nc(-c5ccc(C)cc5)c4)CC3)CC2)CC1

test system: HepG2; assay: Inhibition of fatty acid synthesis in human HepG2 cells after 48 hrs; assay type: functional, cell-based; details: not given; summary of the method: as §1

SMILES | inhibition (INH) [%]
CC(=O)N1CCC(C(=O)N2CCC(N3CCN(C(=O)c4cc(-c5ccc(O)cc5)nc(-c5ccc(O)cc5)c4)CC3)CC2)CC1 | 29
COc1ccc(-c2cc(C(=O)N3CCN(C4CCN(C(=O)C5CCN(C(C)=O)CC5)CC4)CC3)cc(-c3ccc(OC)cc3)n2)cc1 | 77
CC(=O)N1CCC(C(=O)N2CCC(N3CCN(C(=O)c4cc(-c5ccc(C)cc5)nc(-c5ccc(C)cc5)c4)CC3)CC2)CC1 | 77
CC(=O)N1CCC(C(=O)N2CCC(N3CCN(C(=O)c4cc(-c5ccccc5)nc(-c5ccccc5)c4)CC3)CC2)CC1 | 72

same assay, conditions: Homo sapiens, HepG2, 48 h

IC50 [nM] | SMILES
840 | O=C(c1c2ccccc2cc2ccccc12)N1CCC(N2CCC[C@@H](C(=O)N3CCOCC3)C2)CC1
340 | CC(=O)N1CCC(C(=O)N2CCC(N3CCN(C(=O)c4cc(-c5ccc(C)cc5)nc(-c5ccc(C)cc5)c4)CC3)CC2)CC1

biological target: Acetyl-CoA carboxylase 1 (Homo sapiens, UniProt Q13085); assay: Inhibition of human recombinant ACC1; details: not given
Summary of the method: (§2)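 Recombinant human ACC1 and ACC2 enzymes; activity read as inhibition of malonyl-CoA synthesis.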

IC50 [nM] | SMILES
456 | O=C(c1c2ccccc2cc2ccccc12)N1CCC(N2CCC[C@@H](C(=O)N3CCOCC3)C2)CC1
101 | CC(=O)N1CCC(C(=O)N2CCC(N3CCN(C(=O)c4cc(-c5ccc(C)cc5)nc(-c5ccc(C)cc5)c4)CC3)CC2)CC1

biological target: Acetyl-CoA carboxylase 2 (Homo sapiens, UniProt O00763); assay: Inhibition of human recombinant ACC2; details: not given; summary of the method: as §2
Sequence (O00763 whole entry): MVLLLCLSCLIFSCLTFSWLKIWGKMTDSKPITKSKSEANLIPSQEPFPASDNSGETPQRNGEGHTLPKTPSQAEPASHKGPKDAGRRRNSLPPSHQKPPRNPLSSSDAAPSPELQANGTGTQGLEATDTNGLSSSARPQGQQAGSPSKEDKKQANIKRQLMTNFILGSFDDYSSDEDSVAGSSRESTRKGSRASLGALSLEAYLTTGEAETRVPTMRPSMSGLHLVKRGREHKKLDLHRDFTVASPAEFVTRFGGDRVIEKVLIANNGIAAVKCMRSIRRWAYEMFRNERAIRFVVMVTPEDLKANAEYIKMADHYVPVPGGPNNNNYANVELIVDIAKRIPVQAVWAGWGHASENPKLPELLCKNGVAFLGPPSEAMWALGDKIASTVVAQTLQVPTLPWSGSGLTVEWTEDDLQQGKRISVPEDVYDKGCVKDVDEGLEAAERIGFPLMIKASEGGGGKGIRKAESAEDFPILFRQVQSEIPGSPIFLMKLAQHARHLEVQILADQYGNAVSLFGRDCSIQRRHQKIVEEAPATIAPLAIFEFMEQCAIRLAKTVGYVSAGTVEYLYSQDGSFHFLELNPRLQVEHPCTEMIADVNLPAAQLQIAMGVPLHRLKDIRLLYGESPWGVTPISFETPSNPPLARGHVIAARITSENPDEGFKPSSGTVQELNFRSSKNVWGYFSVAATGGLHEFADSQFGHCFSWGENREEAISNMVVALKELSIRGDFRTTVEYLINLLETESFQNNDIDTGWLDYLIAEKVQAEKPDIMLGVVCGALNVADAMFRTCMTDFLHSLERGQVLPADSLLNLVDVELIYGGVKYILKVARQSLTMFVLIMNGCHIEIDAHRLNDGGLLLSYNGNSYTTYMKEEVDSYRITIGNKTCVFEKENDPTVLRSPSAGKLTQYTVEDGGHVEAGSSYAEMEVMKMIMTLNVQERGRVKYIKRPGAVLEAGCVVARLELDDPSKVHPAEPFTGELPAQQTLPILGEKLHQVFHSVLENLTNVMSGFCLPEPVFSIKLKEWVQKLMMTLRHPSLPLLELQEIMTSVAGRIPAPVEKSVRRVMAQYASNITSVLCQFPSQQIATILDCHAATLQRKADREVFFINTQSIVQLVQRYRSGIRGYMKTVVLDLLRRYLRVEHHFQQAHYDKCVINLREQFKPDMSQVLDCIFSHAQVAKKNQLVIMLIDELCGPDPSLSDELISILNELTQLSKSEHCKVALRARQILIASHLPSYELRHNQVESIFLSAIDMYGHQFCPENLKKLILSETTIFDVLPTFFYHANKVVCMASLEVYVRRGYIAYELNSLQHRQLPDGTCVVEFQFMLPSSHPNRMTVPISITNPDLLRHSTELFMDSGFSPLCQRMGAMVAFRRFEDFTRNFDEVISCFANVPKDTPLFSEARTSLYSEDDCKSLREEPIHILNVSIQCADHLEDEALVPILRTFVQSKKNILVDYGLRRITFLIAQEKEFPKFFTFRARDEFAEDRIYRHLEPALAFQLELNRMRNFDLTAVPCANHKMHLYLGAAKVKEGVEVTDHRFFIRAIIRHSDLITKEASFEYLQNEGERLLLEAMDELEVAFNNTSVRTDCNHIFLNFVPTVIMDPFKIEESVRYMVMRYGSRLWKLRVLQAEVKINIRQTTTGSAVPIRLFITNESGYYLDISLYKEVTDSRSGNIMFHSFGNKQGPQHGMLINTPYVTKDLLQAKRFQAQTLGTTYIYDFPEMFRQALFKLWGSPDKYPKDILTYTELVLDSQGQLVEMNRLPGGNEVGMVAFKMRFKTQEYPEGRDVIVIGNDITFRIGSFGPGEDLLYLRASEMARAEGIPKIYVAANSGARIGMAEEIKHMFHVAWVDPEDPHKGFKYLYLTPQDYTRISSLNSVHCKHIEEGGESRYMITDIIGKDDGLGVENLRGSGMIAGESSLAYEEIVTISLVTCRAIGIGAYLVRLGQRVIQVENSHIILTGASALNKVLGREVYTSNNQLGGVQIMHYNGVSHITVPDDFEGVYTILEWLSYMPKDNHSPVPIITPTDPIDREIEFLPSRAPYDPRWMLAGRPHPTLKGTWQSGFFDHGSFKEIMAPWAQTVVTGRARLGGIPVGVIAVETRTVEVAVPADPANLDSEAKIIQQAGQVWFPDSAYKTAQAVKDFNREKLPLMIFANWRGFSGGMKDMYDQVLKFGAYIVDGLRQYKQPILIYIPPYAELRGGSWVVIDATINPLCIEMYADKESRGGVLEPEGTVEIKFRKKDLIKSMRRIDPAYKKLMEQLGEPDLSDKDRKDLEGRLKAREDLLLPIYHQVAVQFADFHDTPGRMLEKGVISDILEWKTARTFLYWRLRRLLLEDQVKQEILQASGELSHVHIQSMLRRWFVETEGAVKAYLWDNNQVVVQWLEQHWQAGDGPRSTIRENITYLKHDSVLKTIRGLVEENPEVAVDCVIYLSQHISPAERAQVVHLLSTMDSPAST

IC50 [nM] | SMILES
194 | O=C(c1c2ccccc2cc2ccccc12)N1CCC(N2CCC[C@@H](C(=O)N3CCOCC3)C2)CC1
23 | CC(=O)N1CCC(C(=O)N2CCC(N3CCN(C(=O)c4cc(-c5ccc(C)cc5)nc(-c5ccc(C)cc5)c4)CC3)CC2)CC1

test system: not listed separately; assay: Metabolic stability in human liver microsome assessed as drug remaining at 5 uM after 15 mins; assay type: ADME; details: liver microsomes, read-out: Activity
Summary of the method: (§3)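 Compound at 5 µM incubated at 37 °C for 15 min with 1 mg/mL human or rat liver microsomes. Cofactors: 1.5 mM glucose-6-phosphate, 0.16 mM NADP, 1 U/mL glucose-6-phosphate dehydrogenase. Medium: 250 mM phosphate buffer, 2.4 mM MgCl₂, 69 mM KCl. Compound measured by LC–MS/MS at 0 and 15 min; % remaining reported.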

remaining at 0.25 h, 5 µM [%] | SMILES
52 | O=C(c1c2ccccc2cc2ccccc12)N1CCC(N2CCC[C@@H](C(=O)N3CCOCC3)C2)CC1
87 | CC(=O)N1CCC(C(=O)N2CCC(N3CCN(C(=O)c4cc(-c5ccc(C)cc5)nc(-c5ccc(C)cc5)c4)CC3)CC2)CC1

test system: not listed separately; assay: Metabolic stability in rat liver microsome assessed as drug remaining at 5 uM after 15 mins; assay type: ADME; details: liver microsomes, read-out: Activity; summary of the method: as §3

remaining at 0.25 h, 5 µM [%] | SMILES
96 | CC(=O)N1CCC(C(=O)N2CCC(N3CCN(C(=O)c4cc(-c5ccc(C)cc5)nc(-c5ccc(C)cc5)c4)CC3)CC2)CC1

test system: not listed separately; assay: Cmax in Sprague-Dawley rat at 10 mg/kg, po; assay type: ADME, organism-based; parameters: dose 10 mg/kg, route oral; details: in vivo
Summary of the method: (§4)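 Male Sprague-Dawley rats given a single oral dose of 10 mg/kg; plasma exposure parameters taken from the plasma profile.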

Cmax [ng/mL] | SMILES
107 | CC(=O)N1CCC(C(=O)N2CCC(N3CCN(C(=O)c4cc(-c5ccc(C)cc5)nc(-c5ccc(C)cc5)c4)CC3)CC2)CC1

test system: not listed separately; assay: Tmax in Sprague-Dawley rat at 10 mg/kg, po; assay type: ADME, organism-based; parameters: dose 10 mg/kg, route oral; details: in vivo; summary of the method: as §4

Tmax [h] | SMILES
4 | CC(=O)N1CCC(C(=O)N2CCC(N3CCN(C(=O)c4cc(-c5ccc(C)cc5)nc(-c5ccc(C)cc5)c4)CC3)CC2)CC1

test system: not listed separately; assay: AUC in Sprague-Dawley rat at 10 mg/kg, po; assay type: ADME, organism-based; parameters: dose 10 mg/kg, route oral; details: plasma; summary of the method: as §4

AUC [ng·h/mL] | SMILES
1000 | CC(=O)N1CCC(C(=O)N2CCC(N3CCN(C(=O)c4cc(-c5ccc(C)cc5)nc(-c5ccc(C)cc5)c4)CC3)CC2)CC1

biological target: Acetyl-CoA carboxylase (Homo sapiens, UniProt Q13085+O00763); assay: Inhibition of partially purified human liver ACC1/2; details: not given

SMILES | IC50 [nM]
O=C(c1c2ccccc2cc2ccccc12)N1CCC(N2CCC[C@@H](C(=O)N3CCOCC3)C2)CC1 | 116
O=C(c1c2ccccc2cc2ccccc12)N1CCN(C2CCN(C(=O)N3CCCCC3)CC2)CC1 | 121
O=C(Cc1ccccc1)N1CCC(N2CCN(C(=O)c3c4ccccc4cc4ccccc34)CC2)CC1 | 2112
Cc1cc(C(=O)N2CCC(N3CCN(C(=O)c4cc(-c5ccccc5)nc(-c5ccccc5)c4)CC3)CC2)c(C)o1 | 157
CC(=O)N1CCC(C(=O)N2CCC(N3CCN(C(=O)c4cc(-c5cccc(F)c5)nc(-c5cccc(F)c5)c4)CC3)CC2)CC1 | 131
O=C(c1ccccc1)N1CCC(C(=O)N2CCC(N3CCN(C(=O)c4cc(-c5ccccc5)nc(-c5ccccc5)c4)CC3)CC2)CC1 | 290
CC(=O)N1CCC(C(=O)N2CCC(N3CCN(C(=O)c4cc(-c5ccc(CO)cc5)nc(-c5ccc(CO)cc5)c4)CC3)CC2)CC1 | 32
O=C(c1c2ccccc2cc2ccccc12)N1CCN(C2CCN(C(=O)N3CCOCC3)CC2)CC1 | 239
Cc1cc(C(=O)N2CCC(N3CCN(C(=O)c4c5ccccc5cc5ccccc45)CC3)CC2)c(C)o1 | 60
CC(=O)N1CCC(C(=O)N2CCC(N3CCN(C(=O)c4cc(-c5ccc(O)cc5)nc(-c5ccc(O)cc5)c4)CC3)CC2)CC1 | 52
COc1ccc(-c2cc(C(=O)N3CCN(C4CCN(C(=O)C5CCN(C(C)=O)CC5)CC4)CC3)cc(-c3ccc(OC)cc3)n2)cc1 | 68
CC(=O)N1CCC(C(=O)N2CCC(N3CCN(C(=O)c4cc(-c5cccc(C(N)=O)c5)nc(-c5cccc(C(N)=O)c5)c4)CC3)CC2)CC1 | 73
CC(=O)N1CCC(C(=O)N2CCC(N3CCN(C(=O)c4cc(-c5ccc(C)cc5)nc(-c5ccc(C)cc5)c4)CC3)CC2)CC1 | 76
CC(=O)N1CCC(C(=O)N2CCC(N3CCN(C(=O)c4cc(-c5ccccc5)nc(-c5ccc(F)cc5)c4)CC3)CC2)CC1 | 184
O=C(c1ccccc1)N1CCC(N2CCN(C(=O)c3c4ccccc4cc4ccccc34)CC2)CC1 | 66
O=C(c1c2ccccc2cc2ccccc12)N1CCN(C2CCN(C(=O)C3CCCCC3)CC2)CC1 | 91
CC(=O)N1CCC(C(=O)N2CCC(N3CCN(C(=O)c4cc(-c5ccc(C(N)=O)cc5)nc(-c5ccc(C(N)=O)cc5)c4)CC3)CC2)CC1 | 67
O=C(c1ccco1)N1CCC(N2CCN(C(=O)c3c4ccccc4cc4ccccc34)CC2)CC1 | 161
O=C(c1ccccc1)N1CCC(N2CCN(C(=O)c3cc(-c4ccccc4)nc(-c4ccccc4)c3)CC2)CC1 | 693
O=C(c1c2ccccc2cc2ccccc12)N1CCN(C2CCN(C(=O)C3CCCC3)CC2)CC1 | 95

The remaining lines, values ahead:

IC50 [nM] | SMILES
95 | CNC(=O)N1CCC(C(=O)N2CCC(N3CCN(C(=O)c4cc(-c5ccccc5)nc(-c5ccccc5)c4)CC3)CC2)CC1
169 | CN(C)C(=O)N1CCC(C(=O)N2CCC(N3CCN(C(=O)c4cc(-c5ccccc5)nc(-c5ccccc5)c4)CC3)CC2)CC1
244 | O=C(c1cc(-c2ccccc2)nc(-c2ccccc2)c1)N1CCN(C2CCN(C(=O)C3CCCCC3)CC2)CC1
411 | CC(C)OC(=O)N1CCC(C(=O)N2CCC(N3CCN(C(=O)c4cc(-c5ccccc5)nc(-c5ccccc5)c4)CC3)CC2)CC1
434 | O=C(c1cc(-c2ccccc2)nc(-c2ccccc2)c1)N1CCN(C2CCN(C(=O)N3CCCCC3)CC2)CC1
115 | CCC(=O)N1CCC(C(=O)N2CCC(N3CCN(C(=O)c4cc(-c5ccccc5)nc(-c5ccccc5)c4)CC3)CC2)CC1
155 | CO[C@H]1CC[C@H](C(=O)N2CCC(N3CCN(C(=O)c4cc(-c5ccccc5)nc(-c5ccccc5)c4)CC3)CC2)CC1
248 | CS(=O)(=O)N1CCC(C(=O)N2CCC(N3CCN(C(=O)c4cc(-c5ccccc5)nc(-c5ccccc5)c4)CC3)CC2)CC1
102 | COC(=O)N1CCC(C(=O)N2CCC(N3CCN(C(=O)c4cc(-c5ccccc5)nc(-c5ccccc5)c4)CC3)CC2)CC1
869 | O=C(c1cc(-c2ccccc2)nc(-c2ccccc2)c1)N1CCN(C2CCN(C(=O)N3CCOCC3)CC2)CC1
151 | NC(=O)N1CCC(C(=O)N2CCC(N3CCN(C(=O)c4cc(-c5ccccc5)nc(-c5ccccc5)c4)CC3)CC2)CC1
126 | CC(=O)N1CCC(C(=O)N2CCC(N3CCN(C(=O)c4cc(-c5ccccc5)nc(-c5ccccc5)c4)CC3)CC2)CC1
169 | COCC(=O)N1CCC(C(=O)N2CCC(N3CCN(C(=O)c4cc(-c5ccccc5)nc(-c5ccccc5)c4)CC3)CC2)CC1
102 | O=C(CO)N1CCC(C(=O)N2CCC(N3CCN(C(=O)c4cc(-c5ccccc5)nc(-c5ccccc5)c4)CC3)CC2)CC1

From ChEMBL document CHEMBL1154385, “(4-Piperidinyl)-piperazine: a new platform for acetyl-CoA carboxylase inhibitors” (Bioorg Med Chem Lett, 2009)
